Active and inactive are the calls of the source. No cut-off for these calls is given here.
How the values were obtained:
HepG2 [1] = test: Cytotoxicity against human HepG2 cells up to 100 uM; format: cell-based
HepG2 [2] = test: Antihyperlipidemic activity in human HepG2 cells assessed as reduction of oleic acid-induced intracellular total cholesterol accumulation at 10 uM […] measured after 6 hrs; format: functional, cell-based
Procedure, shortened: (§1)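 HepG2 cells were kept in DMEM with 10% FBS and penicillin/streptomycin (100 μg/mL). At 70–80% confluence they were loaded with 100 μM oleic acid in DMEM for 12 h, then exposed to 10 μM compound in DMEM/100 μM oleic acid for a further 6 h. Lovastatin was the positive control and DMEM/oleic acid the blank. Intracellular TC and TG were measured with kits, n = 3, repeated in triplicate, mean ± SEM.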

HepG2 [3] = test: Antihyperlipidemic activity in human HepG2 cells assessed as reduction of oleic acid-induced lipid accumulation at 10 uM […] measured after 6 hrs by Oil Red O staining; format: functional, cell-based
Procedure, shortened: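 HepG2 cells were grown in DMEM with 10% FBS and penicillin/streptomycin (100 μg/mL). At 70–80% confluence they received 100 μM oleic acid for 12 h, then 10 μM compound in DMEM/100 μM oleic acid for 6 h more. Lovastatin was the positive control and DMEM/oleic acid the blank. Neutral lipid was stained with Oil Red O and read at 358 nm, n = 8, repeated in triplicate, mean ± SEM.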

HepG2 [4] = test: Antihyperlipidemic activity in human HepG2 cells assessed as reduction of oleic acid-induced intracellular triglyceride accumulation at 10 uM […] measured after 6 hrs; format: functional, cell-based; procedure, shortened: as §1

SMILES	Activity (HepG2 [1])	Activity (HepG2 [2])	Activity (HepG2 [3])	Activity (HepG2 [4])
C[C@H]1CC[C@H]2C(C)(C)[C@H](O)[C@H](O)C[C@]2(C)[C@@]12Cc1c(O)cc3c(c1O2)C(=O)NC3	Non-toxic	–	–	–
C[C@@H]1CC[C@H]2C(C)(C)[C@H](O)[C@H](O)C[C@]2(C)[C@@]12Cc1c(O)cc3c(c1O2)CN(CCO)C3=O	Non-toxic	–	–	–
C[C@H]1CC[C@H]2C(C)(C)[C@H](O)[C@H](O)C[C@]2(C)[C@@]12Cc1c(O)cc3c(c1O2)CNC3=O	Non-toxic	–	–	–
C[C@@H]1CC[C@H]2C(C)(C)[C@H](O)[C@H](O)C[C@]2(C)[C@@]12Cc1c(O)cc3c(c1O2)CNC3=O	Non-toxic	–	–	–
C[C@@H]1CC[C@H]2C(C)(C)[C@H](O)[C@@H](O)C[C@]2(C)[C@@]12Cc1c(O)cc3c(c1O2)CNC3=O	Non-toxic	–	–	–
C[C@H]1CC[C@H]2C(C)(C)[C@H](O)CC[C@]2(C)[C@@]12Cc1c(O)cc3c(c1O2)CN(CCO)C3=O	Non-toxic	Active	Active	–
CC(=O)O[C@@H]1CC[C@@]2(C)[C@@H](CC[C@@H](C)[C@]23Cc2c(O)cc4c(c2O3)CNC4=O)C1(C)C	Non-toxic	–	–	–
C[C@@H]1CC[C@H]2C(C)(C)[C@H](O)CC[C@]2(C)[C@@]12Cc1c(O)cc3c(c1O2)C(=O)N(CCO)C3	Non-toxic	–	–	–
C[C@@H]1CC[C@H]2C(C)(C)C(=O)CC[C@]2(C)[C@@]12Cc1c(O)cc3c(c1O2)CNC3=O	Non-toxic	Active	Active	Active
C[C@@H]1CC[C@H]2C(C)(C)[C@@H](O)[C@H](O)C[C@]2(C)[C@@]12Cc1c(O)cc3c(c1O2)CNC3=O	Non-toxic	–	–	–
C[C@@H]1CC[C@H]2C(C)(C)[C@H](O)CC[C@]2(C)[C@@]12Cc1c(O)cc3c(c1O2)C(=O)NC3	Non-toxic	Active	Active	Active
C[C@@H]1CC[C@H]2[C@](C)(CO)[C@H](O)CC[C@]2(C)[C@@]12Cc1c(O)cc3c(c1O2)CNC3=O	Non-toxic	–	–	–
C[C@@H]1CC[C@H]2C(C)(C)[C@H](O)CC[C@]2(C)[C@@]12Cc1c(O)cc3c(c1O2)C(=O)NC3=O	Non-toxic	–	–	–
C[C@@H]1CC[C@H]2C(C)(C)[C@H](O)CC[C@]2(C)[C@@]12Cc1c(O[C@H]3O[C@H](CO)[C@@H](O)[C@H](O)[C@H]3O)cc3c(c1O2)CNC3=O	Non-toxic	Active	Active	–
C[C@H]1CC[C@H]2C(C)(C)[C@H](O)CC[C@]2(C)[C@@]12Cc1c(O)cc3c(c1O2)C(=O)NC3	Non-toxic	–	Active	Active
C[C@@H]1CC[C@H]2C(C)(C)[C@H](O)CC[C@]2(C)[C@@]12Cc1c(O)cc3c(c1O2)CN(CCCCC(=O)O)C3=O	Non-toxic	–	–	–
CC(=O)O[C@@H]1[C@H](O)C[C@@]2(C)[C@@H](CC[C@@H](C)[C@]23Cc2c(O)cc4c(c2O3)CNC4=O)C1(C)C	Non-toxic	–	Active	Active
C[C@H]1CC[C@H]2C(C)(C)[C@H](O)CC[C@]2(C)[C@@]12Cc1c(O)cc3c(c1O2)CNC3=O	Non-toxic	–	–	–
CC(=O)O[C@@H]1[C@H](OC(C)=O)C[C@@]2(C)[C@@H](CC[C@@H](C)[C@]23Cc2c(O)cc4c(c2O3)CNC4=O)C1(C)C	Non-toxic	–	–	–
C[C@@H]1CC[C@H]2C(C)(C)[C@H](O)CC[C@]2(C)[C@@]12Cc1c(O)cc3c(c1O2)CN(CCO)C3=O	Non-toxic	–	–	–
C[C@@H]1CC[C@H]2C(C)(C)[C@H](O)CC[C@]2(C)[C@@]12Cc1c(O)cc3c(c1O2)CNC3=O	Non-toxic	–	–	–
C[C@@H]1CC[C@H]2C(C)(C)[C@H](O)CC[C@]2(C)[C@@]12Cc1c(O)cc3c(c1O2)CN(C(Cc1ccccc1)C(=O)O)C3=O (some centres not stated)	Non-toxic	Active	Active	Active
C[C@@H]1CC[C@H]2C(C)(C)[C@H](O)CC[C@]2(C)[C@@]12Cc1c(O)cc3c(c1O2)/C(=C1\NC(=O)c2cc(O)c4c(c21)O[C@@]1(C4)[C@@H](C)CC[C@@H]2C(C)(C)[C@@H](O)CC[C@]21C)NC3=O	Non-toxic	Active	Active	–
